Results taken from ChEMBL document CHEMBL4130549, “Synthesis and bioactivities study of new antibacterial peptide mimics: The dialkyl cationic amphiphiles” (Eur J Med Chem, 2018).
Active and inactive are the calls of the source. No cut-off for these calls is given here.

Key:
Staphylococcus aureus [1] = experiment: Antibacterial activity against Staphylococcus aureus ATCC 29213 after 16 to 20 hrs by broth microdilution method; type: functional
Summary of the method: (§1)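 CLSI broth microdilution in cation-adjusted Mueller-Hinton broth. A 4-6 h culture was diluted to about 10⁶ CFU/mL and mixed 1:1 with twofold compound dilutions (256–0.5 µg/mL before mixing) prepared from aqueous stocks. Plates were incubated at 37 °C for 16-20 h. Each concentration was tested in duplicate, and the experiment was repeated at least twice.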

Enterococcus faecalis = experiment: Antibacterial activity against Enterococcus faecalis after 16 to 20 hrs by broth microdilution method; type: functional
Summary of the method: (§2)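 Broth microdilution per CLSI in cation-adjusted Mueller-Hinton broth; 4-6 h cultures (~10⁸ CFU/mL) diluted to ~10⁶ CFU/mL and mixed 1:1 with twofold dilutions of water-dissolved compound (256 to 0.5 µg/mL). Incubated 16-20 h at 37 °C; MIC read visually. Each concentration run in duplicate, whole experiment repeated at least twice. MRSA, KPC and NDM-1 strains were clinical isolates.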

Escherichia coli [2] = experiment: Antibacterial activity against Escherichia coli ATCC 25922 after 16 to 20 hrs by broth microdilution method; type: functional; summary of the method: as §2
Salmonella enterica = experiment: Antibacterial activity against Salmonella enterica after 16 to 20 hrs by broth microdilution method; type: functional; summary of the method: as §2
Staphylococcus aureus [3] = experiment: Antibacterial activity against methicillin-resistant Staphylococcus aureus after 16 to 20 hrs by broth microdilution method; type: functional; summary of the method: as §1
Klebsiella pneumoniae [4] = experiment: Antibacterial activity against carbapenemase-producing Klebsiella pneumoniae after 16 to 20 hrs by broth microdilution method; type: functional; summary of the method: as §2
Enterobacteriaceae [5] = experiment: Antibacterial activity against NDM-1-producing Enterobacteriaceae after 16 to 20 hrs by broth microdilution method; type: functional; summary of the method: as §2
[6] = Hemolytic activity in sheep RBC after 1 hr; type: ADME, cell-based, Ovis aries, Erythrocyte; details: sheep red blood cells (erythrocytes)
Summary of the method: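 Sheep RBCs suspended at 5% in PBS; 150 µL added to 50 µL compound dilutions (5120 to 10 µg/mL series). Incubated 1 h at 37 °C, then centrifuged; supernatant absorbance read at 540 nm. Lysis (%) = (A−A0)/(Atotal−A0)×100, with untreated 5% RBC as A0 and 0.1% Triton X-100 as total.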

Staphylococcus aureus [7] = experiment: Antibacterial activity against methicillin-resistant Staphylococcus aureus isolate M1 after 16 to 20 hrs by broth microdilution method; type: functional; summary of the method: as §1
Staphylococcus aureus [8] = experiment: Antibacterial activity against methicillin-resistant Staphylococcus aureus isolate M2 after 16 to 20 hrs by broth microdilution method; type: functional; summary of the method: as §1
Staphylococcus aureus [9] = experiment: Antibacterial activity against methicillin-resistant Staphylococcus aureus isolate M3 after 16 to 20 hrs by broth microdilution method; type: functional; summary of the method: as §1
Staphylococcus aureus [10] = experiment: Antibacterial activity against methicillin-resistant Staphylococcus aureus isolate M4 after 16 to 20 hrs by broth microdilution method; type: functional; summary of the method: as §1
Staphylococcus aureus [11] = experiment: Antibacterial activity against methicillin-resistant Staphylococcus aureus isolate M5 after 16 to 20 hrs by broth microdilution method; type: functional; summary of the method: as §1
Staphylococcus aureus [12] = experiment: Antibacterial activity against methicillin-resistant Staphylococcus aureus isolate M6 after 16 to 20 hrs by broth microdilution method; type: functional; summary of the method: as §1
Staphylococcus aureus [13] = experiment: Antibacterial activity against methicillin-resistant Staphylococcus aureus isolate M7 after 16 to 20 hrs by broth microdilution method; type: functional; summary of the method: as §1
Staphylococcus aureus [14] = experiment: Antibacterial activity against methicillin-resistant Staphylococcus aureus isolate M8 after 16 to 20 hrs by broth microdilution method; type: functional; summary of the method: as §1
Staphylococcus aureus [15] = experiment: Antibacterial activity against methicillin-resistant Staphylococcus aureus isolate M9 after 16 to 20 hrs by broth microdilution method; type: functional; summary of the method: as §1
Staphylococcus aureus [16] = experiment: Antibacterial activity against methicillin-resistant Staphylococcus aureus isolate M10 after 16 to 20 hrs by broth microdilution method; type: functional; summary of the method: as §1
Klebsiella pneumoniae [17] = experiment: Antibacterial activity against carbapenemase-producing Klebsiella pneumoniae isolate K1 after 16 to 20 hrs by broth microdilution method; type: functional; summary of the method: as §2
Klebsiella pneumoniae [18] = experiment: Antibacterial activity against carbapenemase-producing Klebsiella pneumoniae isolate K2 after 16 to 20 hrs by broth microdilution method; type: functional; summary of the method: as §2
Klebsiella pneumoniae [19] = experiment: Antibacterial activity against carbapenemase-producing Klebsiella pneumoniae isolate K3 after 16 to 20 hrs by broth microdilution method; type: functional; summary of the method: as §2
Klebsiella pneumoniae [20] = experiment: Antibacterial activity against carbapenemase-producing Klebsiella pneumoniae isolate K4 after 16 to 20 hrs by broth microdilution method; type: functional; summary of the method: as §2
Klebsiella pneumoniae [21] = experiment: Antibacterial activity against carbapenemase-producing Klebsiella pneumoniae isolate K5 after 16 to 20 hrs by broth microdilution method; type: functional; summary of the method: as §2
Klebsiella pneumoniae [22] = experiment: Antibacterial activity against carbapenemase-producing Klebsiella pneumoniae isolate K6 after 16 to 20 hrs by broth microdilution method; type: functional; summary of the method: as §2
Klebsiella pneumoniae [23] = experiment: Antibacterial activity against carbapenemase-producing Klebsiella pneumoniae isolate K7 after 16 to 20 hrs by broth microdilution method; type: functional; summary of the method: as §2
Klebsiella pneumoniae [24] = experiment: Antibacterial activity against carbapenemase-producing Klebsiella pneumoniae isolate K8 after 16 to 20 hrs by broth microdilution method; type: functional; summary of the method: as §2
Klebsiella pneumoniae [25] = experiment: Antibacterial activity against carbapenemase-producing Klebsiella pneumoniae isolate K9 after 16 to 20 hrs by broth microdilution method; type: functional; summary of the method: as §2
Klebsiella pneumoniae [26] = experiment: Antibacterial activity against carbapenemase-producing Klebsiella pneumoniae isolate K10 after 16 to 20 hrs by broth microdilution method; type: functional; summary of the method: as §2
Enterobacteriaceae [27] = experiment: Antibacterial activity against NDM-1-producing Enterobacteriaceae isolate N1 after 16 to 20 hrs by broth microdilution method; type: functional; summary of the method: as §2
Enterobacteriaceae [28] = experiment: Antibacterial activity against NDM-1-producing Enterobacteriaceae isolate N2 after 16 to 20 hrs by broth microdilution method; type: functional; summary of the method: as §2
Enterobacteriaceae [29] = experiment: Antibacterial activity against NDM-1-producing Enterobacteriaceae isolate N3 after 16 to 20 hrs by broth microdilution method; type: functional; summary of the method: as §2
Enterobacteriaceae [30] = experiment: Antibacterial activity against NDM-1-producing Enterobacteriaceae isolate N4 after 16 to 20 hrs by broth microdilution method; type: functional; summary of the method: as §2
Enterobacteriaceae [31] = experiment: Antibacterial activity against NDM-1-producing Enterobacteriaceae isolate N5 after 16 to 20 hrs by broth microdilution method; type: functional; summary of the method: as §2
Enterobacteriaceae [32] = experiment: Antibacterial activity against NDM-1-producing Enterobacteriaceae isolate N6 after 16 to 20 hrs by broth microdilution method; type: functional; summary of the method: as §2
Enterobacteriaceae [33] = experiment: Antibacterial activity against NDM-1-producing Enterobacteriaceae isolate N7 after 16 to 20 hrs by broth microdilution method; type: functional; summary of the method: as §2
Enterobacteriaceae [34] = experiment: Antibacterial activity against NDM-1-producing Enterobacteriaceae isolate N8 after 16 to 20 hrs by broth microdilution method; type: functional; summary of the method: as §2
Enterobacteriaceae [35] = experiment: Antibacterial activity against NDM-1-producing Enterobacteriaceae isolate N9 after 16 to 20 hrs by broth microdilution method; type: functional; summary of the method: as §2
Enterobacteriaceae [36] = experiment: Antibacterial activity against NDM-1-producing Enterobacteriaceae isolate N10 after 16 to 20 hrs by broth microdilution method; type: functional; summary of the method: as §2
Staphylococcus aureus [37] = experiment: Induction of cytoplasmic membrane depolarization in Staphylococcus aureus ATCC 29213 at 20 ug/ml measured every 2 mins for 12 mins by diSC35 staining based fluorescence assay; type: functional, organism-based
Summary of the method: (§3)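 Mid-log cells (4–6 h) pelleted, washed and resuspended (~10^8 CFU/mL) in PBS for S. aureus, or in 5 mM HEPES, 5 mM glucose and 100 mM KCl (1:1:1) for E. coli. Preloaded with diSC35 (10 µM, 50 µL), 30 min for S. aureus and 40 min plus EDTA (200 µM, 50 µL) for E. coli. Baseline read 8 min (ex 622/em 670 nm), then compound added to 20 µg/mL final and read every 2 min for 12 min. Water control.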

Escherichia coli [38] = experiment: Induction of cytoplasmic membrane depolarization in Escherichia coli ATCC 25922 at 20 ug/ml measured every 2 mins for 12 mins by diSC35 staining based fluorescence assay; type: functional, organism-based; summary of the method: as §3
Staphylococcus aureus [39] = experiment: Induction of inner membrane permeabilization in Staphylococcus aureus ATCC 29213 at 20 ug/ml measured every 2 mins for 12 mins by propidium iodide staining based fluorescence assay; type: functional, organism-based
Summary of the method: (§4)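 Mid-log cells (~10^8 CFU/mL) pre-incubated with propidium iodide (10 µM, 50 µL), 30 min for S. aureus and 40 min for E. coli. Fluorescence (ex 535/em 617 nm) read for 8 min, then compound added to 20 µg/mL final and monitored every 2 min for 12 min. Water-treated control.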

Escherichia coli [40] = experiment: Induction of inner membrane permeabilization in Escherichia coli ATCC 25922 at 20 ug/ml measured every 2 mins for 12 mins by propidium iodide staining based fluorescence assay; type: functional, organism-based; summary of the method: as §4
Escherichia coli [41] = experiment: Induction of outer membrane permeabilization in Escherichia coli ATCC 25922 at 20 ug/ml measured every 2 mins for 12 mins by NPN staining based fluorescence assay; type: functional, organism-based
Summary of the method: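 Mid-log E. coli (~10^8 CFU/mL) in black plates pre-incubated about 40 min with NPN (10 µM, 50 µL). Baseline read 8 min (ex 350/em 420 nm), then compound added to 20 µg/mL final and fluorescence followed every 2 min for 12 min. Water-treated control.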

## CCCCCCCCCCCN(CCCCCCCCCCC)C(=O)[C@@H](N)CCCCN.Cl.Cl
Staphylococcus aureus [1]
  MIC: 4 µg/mL
Enterococcus faecalis
  MIC: 2 µg/mL
Escherichia coli [2]
  MIC: 16 µg/mL
Salmonella enterica
  MIC: 8 µg/mL
Staphylococcus aureus [3]
  MIC: 4 µg/mL
Klebsiella pneumoniae [4]
  MIC: 8 µg/mL
Enterobacteriaceae [5]
  MIC: 32 µg/mL
[6]
  HC50 at 1 h: 89 µg/mL
Staphylococcus aureus [7]
  MIC: 2 µg/mL
Staphylococcus aureus [8]
  MIC: 1 µg/mL
Staphylococcus aureus [9]
  MIC: 2 µg/mL
Staphylococcus aureus [10]
  MIC: 2 µg/mL
Staphylococcus aureus [11]
  MIC: 4 µg/mL
Staphylococcus aureus [12]
  MIC: 4 µg/mL
Staphylococcus aureus [13]
  MIC: 4 µg/mL
Staphylococcus aureus [14]
  MIC: 4 µg/mL
Staphylococcus aureus [15]
  MIC: 4 µg/mL
Staphylococcus aureus [16]
  MIC: 4 µg/mL
Klebsiella pneumoniae [17]
  MIC: 32 µg/mL
Klebsiella pneumoniae [18]
  MIC: 16 µg/mL
Klebsiella pneumoniae [19]
  MIC: 16 µg/mL
Klebsiella pneumoniae [20]
  MIC: 8 µg/mL
Klebsiella pneumoniae [21]
  MIC: 32 µg/mL
Klebsiella pneumoniae [22]
  MIC: 32 µg/mL
Klebsiella pneumoniae [23]
  MIC: 32 µg/mL
Klebsiella pneumoniae [24]
  MIC: 8 µg/mL
Klebsiella pneumoniae [25]
  MIC: 32 µg/mL
Klebsiella pneumoniae [26]
  MIC: 32 µg/mL
Enterobacteriaceae [27]
  MIC: 32 µg/mL
Enterobacteriaceae [28]
  MIC: 32 µg/mL
Enterobacteriaceae [29]
  MIC: 32 µg/mL
Enterobacteriaceae [30]
  MIC: 32 µg/mL
Enterobacteriaceae [31]
  MIC: 32 µg/mL
Enterobacteriaceae [32]
  MIC: 32 µg/mL
Enterobacteriaceae [33]
  MIC: 16 µg/mL
Enterobacteriaceae [34]
  MIC: 16 µg/mL
Enterobacteriaceae [35]
  MIC: 32 µg/mL
Enterobacteriaceae [36]
  MIC: 32 µg/mL
Staphylococcus aureus [37]
  Activity: Active
Escherichia coli [38]
  Activity: Active
Staphylococcus aureus [39]
  Activity: Active
Escherichia coli [40]
  Activity: Active
Escherichia coli [41]
  Activity: Active
